From ChEMBL document CHEMBL2040741, “Hyaladione, an S-methyl cyclohexadiene-dione from Hyalangium minutum” (J Nat Prod, 2012)
In brackets after ≈: the same amount, converted by molar mass.

Experiments:
Micrococcus luteus = assay: Antimicrobial activity against Micrococcus luteus after 24 to 48 hrs by serial dilution technique; type: functional
Staphylococcus aureus = assay: Antimicrobial activity against methicillin-resistant Staphylococcus aureus after 24 to 48 hrs by serial dilution technique; type: functional
[1] = system: Schizosaccharomyces pombe; assay: Antimicrobial activity against Schizosaccharomyces pombe after 24 to 48 hrs by serial dilution technique; type: functional
How it was run: (§1)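 MIC by twofold (1:1) serial dilution in 96-well plates. Medium was MYC (1.0% glucose, 1.0% phytone peptone, 50 mM HEPES, pH 7.0), used for yeasts and fungi.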

Mucor hiemalis = assay: Antimicrobial activity against Mucor hiemalis after 24 to 48 hrs by serial dilution technique; type: functional; how it was run: as §1
Rhodotorula glutinis = assay: Antimicrobial activity against Rhodotorula glutinis after 24 to 48 hrs by serial dilution technique; type: functional; how it was run: as §1
Escherichia coli = assay: Antimicrobial activity against Escherichia coli after 24 to 48 hrs by serial dilution technique; type: functional
[2] = system: Chromobacterium violaceum; assay: Antimicrobial activity against Chromobacterium violaceum after 24 to 48 hrs by serial dilution technique; type: functional
[3] = Antimicrobial activity against Nocardia flava after 24 to 48 hrs by serial dilution technique; type: functional
[4] = Cytotoxicity against human KB-3-1 cells after 5 days by MTT assay; type: functional, cell-based; details: KB 3-1, 120 h
HUVEC = assay: Cytotoxicity against human HUVEC cells after 5 days by MTT assay; type: cell-based; details: 120 h
Wickerhamomyces anomalus = assay: Antimicrobial activity against Pichia anamola after 24 to 48 hrs by serial dilution technique; type: functional; how it was run: as §1
Pseudomonas aeruginosa = assay: Antimicrobial activity against Pseudomonas aeruginosa after 24 to 48 hrs by serial dilution technique; type: functional
MCF7 = assay: Cytotoxicity against human MCF7 cells after 5 days by MTT assay; type: functional, cell-based; details: MCF7, 120 h
Candida albicans = assay: Antimicrobial activity against Candida albicans after 24 to 48 hrs by serial dilution technique; type: functional; how it was run: as §1
L929 = assay: Cytotoxicity against mouse L929 cells after 5 days by MTT assay; type: functional, cell-based; details: L929, 120 h

| Compound | MIC (Micrococcus luteus) [µg/mL] | MIC (Staphylococcus aureus) [µg/mL] | MIC [1] [µg/mL] | MIC (Mucor hiemalis) [µg/mL] | MIC (Rhodotorula glutinis) [µg/mL] | MIC (Escherichia coli) [µg/mL] | MIC [2] [µg/mL] | MIC [3] [µg/mL] | IC50 [4] [µM] | IC50 (HUVEC) [nM] | MIC (Wickerhamomyces anomalus; Hansenula anomala) [µg/mL] | MIC (Pseudomonas aeruginosa) [µg/mL] | IC50 (MCF7) [nM] | MIC (Candida albicans) [µg/mL] | IC50 (L929) [nM] | MIC (Wickerhamomyces anomalus) [µg/mL] |
| --- | --- | --- | --- | --- | --- | --- | --- | --- | --- | --- | --- | --- | --- | --- | --- | --- |
| CSC1=CC(=O)C(N)=C(Cl)C1=O [HYALADIONE] | 3.3 (≈ 16.2 µM) | 0.83 (≈ 4.08 µM) | > 33.3 | 16.5 (≈ 81 µM) | 1.7 (≈ 8.35 µM) | 33.3 (≈ 164 µM) | 2.1 (≈ 10.3 µM) | 3.3 (≈ 16.2 µM) | 3.93 | 2210 | 33.3 (≈ 164 µM) | 8.5 (≈ 41.7 µM) | 1230 | > 33.3 | 1470 | – |
| CN(C)[C@@H]1C(O)=C(C(N)=O)C(=O)[C@@]2(O)C(O)=C3C(=O)c4c(O)cccc4[C@@](C)(O)[C@H]3[C@H](O)[C@@H]12.Cl [OXYTETRACYCLINE HYDROCHLORIDE] | 0.104 | 0.104 | – | – | – | 0.83 | 0.21 | 1.67 | – | – | – | – | – | – | – | – |
| NYSTATIN | – | – | 1.67 | 1.67 | 0.42 | – | – | – | – | – | – | – | – | 1.67 | – | 1.67 |
